Data from ChEMBL document CHEMBL1125920, “Synthesis and biological activity of 5-alkyl-1,7,8-trisubstituted-6-fluoroquinoline-3-carboxylic acids” (1991).
≈ marks a conversion by molar mass, not a printed value.

Legend:
Streptococcus pyogenes = test: Antibacterial activity was determined against gram positive organism, Streptococcus pyogenes (C203); type: functional
How it was run: (§1)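 MIC by standard microtitration against a panel of 10 representative Gram-negative and Gram-positive organisms; values reported in µg/mL.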

Klebsiella pneumoniae = test: Antibacterial activity was determined against gram negative organism, K. pneumoniae (MGH-2); type: functional; how it was run: as §1
Enterobacter cloacae = test: Antibacterial activity against gram negative organism, […] (MA2646); type: functional
Bacteria = test: Antibacterial activity was determined against gram negative organism, Providencia rettgeri. (M1771); type: functional; how it was run: as §1
[1] = target: DNA gyrase (Escherichia coli) (UniProt P0AES6+P0AES4)
[2] = MIC ratio measured as the mean MICs of gram-positive bacteria; type: functional
How it was run: (§2)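 Geometric mean of the MICs (µg/mL) over the Gram-negative or the Gram-positive strains of the 10-organism microtitration panel, calculated separately for each class.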

Streptococcus pneumoniae = test: Antibacterial activity was determined against gram positive organism, Streptococcus pneumoniae (SV-1); type: functional; how it was run: as §1
Staphylococcus aureus [3] = test: Antibacterial activity was determined against gram positive organism, Staphylococcus aureus (H228); type: functional; how it was run: as §1
Pseudomonas aeruginosa = test: Antibacterial activity was determined against gram negative organism, Pseudomonas aeruginosa (UI-18); type: functional; how it was run: as §1
[4] = MIC ratio measured as the mean MICs of gram-negative bacteria; type: functional; how it was run: as §2
Staphylococcus aureus [5] = test: Antibacterial activity was determined against gram positive organism, Staphylococcus aureus (UC76); type: functional; how it was run: as §1
Escherichia coli = test: Antibacterial activity was determined against gram negative organism, E. coli(vogel); type: functional; how it was run: as §1
Enterococcus faecalis = test: Antibacterial activity was determined against gram positive organism, Streptococcus faecalis (MGH-2); type: functional; how it was run: as §1

Structure (SMILES)	MIC (Streptococcus pyogenes)	MIC (Klebsiella pneumoniae)	MIC (Enterobacter cloacae)	MIC (Bacteria)	DNA cleavage [1]	Ratio [2]	MIC (Streptococcus pneumoniae)	MIC (Staphylococcus aureus [3])	MIC (Pseudomonas aeruginosa)	Ratio [4]	MIC (Staphylococcus aureus [5])	MIC (Escherichia coli)	MIC (Enterococcus faecalis)
CCn1cc(C(=O)O)c(=O)c2cc(F)c(N3CCC(N)C3)c(F)c21 (stereo not given)	0.2 mg/L (≈ 0.593 µM)	0.2 mg/L (≈ 0.593 µM)	0.1 mg/L (≈ 0.296 µM)	0.2 mg/L (≈ 0.593 µM)	2.5 µg/mL	0.27	0.4 mg/L (≈ 1.19 µM)	0.4 mg/L (≈ 1.19 µM)	0.4 mg/L (≈ 1.19 µM)	0.17	0.1 mg/L (≈ 0.296 µM)	0.1 mg/L (≈ 0.296 µM)	0.4 mg/L (≈ 1.19 µM)
CCc1c(F)c(N2CCC(N)C2)cc2c1c(=O)c(C(=O)O)cn2C1CC1 (stereo not given)	3.1 mg/L (≈ 8.63 µM)	1.6 mg/L (≈ 4.45 µM)	0.8 mg/L (≈ 2.23 µM)	6.3 mg/L (≈ 17.5 µM)	–	5.45	1.6 mg/L (≈ 4.45 µM)	12.5 mg/L (≈ 34.8 µM)	12.5 mg/L (≈ 34.8 µM)	2.09	3.1 mg/L (≈ 8.63 µM)	0.4 mg/L (≈ 1.11 µM)	25 mg/L (≈ 69.6 µM)
CCNCC1CCN(c2cc3c(cc2F)c(=O)c(C(=O)O)cn3CC)C1 (stereo not given)	0.1 mg/L (≈ 0.277 µM)	0.4 mg/L (≈ 1.11 µM)	0.4 mg/L (≈ 1.11 µM)	1.6 mg/L (≈ 4.43 µM)	2.5 µg/mL	0.15	0.2 mg/L (≈ 0.553 µM)	0.2 mg/L (≈ 0.553 µM)	3.1 mg/L (≈ 8.58 µM)	0.6	0.1 mg/L (≈ 0.277 µM)	0.1 mg/L (≈ 0.277 µM)	0.2 mg/L (≈ 0.553 µM)
CCn1cc(C(=O)O)c(=O)c2c(C)c(F)c(N3CCC(N)C3)cc21 (stereo not given)	3.1 mg/L (≈ 9.3 µM)	0.8 mg/L (≈ 2.4 µM)	0.2 mg/L (≈ 0.6 µM)	1.6 mg/L (≈ 4.8 µM)	6.3 µg/mL	1.38	1.6 mg/L (≈ 4.8 µM)	1.6 mg/L (≈ 4.8 µM)	3.1 mg/L (≈ 9.3 µM)	0.69	0.4 mg/L (≈ 1.2 µM)	0.2 mg/L (≈ 0.6 µM)	1.6 mg/L (≈ 4.8 µM)
CC1(CN)CCN(c2cc3c(cc2F)c(=O)c(C(=O)O)cn3C2CC2)C1 (stereo not given)	0.05 mg/L (≈ 0.139 µM)	0.4 mg/L (≈ 1.11 µM)	0.8 mg/L (≈ 2.23 µM)	0.8 mg/L (≈ 2.23 µM)	3 µg/mL	0.044	0.025 mg/L (≈ 0.0696 µM)	–	0.8 mg/L (≈ 2.23 µM)	0.53	–	0.2 mg/L (≈ 0.556 µM)	0.1 mg/L (≈ 0.278 µM)
CCn1cc(C(=O)O)c(=O)c2c(C)c(F)c(N3CCNCC3)c(F)c21	12.5 mg/L (≈ 35.6 µM)	0.2 mg/L (≈ 0.569 µM)	0.05 mg/L (≈ 0.142 µM)	0.4 mg/L (≈ 1.14 µM)	7.5 µg/mL	2.08	6.3 mg/L (≈ 17.9 µM)	0.8 mg/L (≈ 2.28 µM)	1.6 mg/L (≈ 4.55 µM)	0.2	0.2 mg/L (≈ 0.569 µM)	0.05 mg/L (≈ 0.142 µM)	3.1 mg/L (≈ 8.82 µM)
CCc1c(F)c(N2CCNC(C)C2)cc2c1c(=O)c(C(=O)O)cn2C1CC1 (stereo not given)	25 mg/L (≈ 66.9 µM)	1.6 mg/L (≈ 4.28 µM)	0.8 mg/L (≈ 2.14 µM)	6.3 mg/L (≈ 16.9 µM)	–	10.9	12.5 mg/L (≈ 33.5 µM)	6.3 mg/L (≈ 16.9 µM)	6.3 mg/L (≈ 16.9 µM)	1.83	3.1 mg/L (≈ 8.3 µM)	0.4 mg/L (≈ 1.07 µM)	> 25 mg/L
CCn1cc(C(=O)O)c(=O)c2c(C)c(F)c(N3CCNCC3)cc21	6.3 mg/L (≈ 18.9 µM)	0.4 mg/L (≈ 1.2 µM)	0.2 mg/L (≈ 0.6 µM)	0.4 mg/L (≈ 1.2 µM)	3 µg/mL	2.08	3.1 mg/L (≈ 9.3 µM)	3.1 mg/L (≈ 9.3 µM)	1.6 mg/L (≈ 4.8 µM)	0.35	0.4 mg/L (≈ 1.2 µM)	0.1 mg/L (≈ 0.3 µM)	1.6 mg/L (≈ 4.8 µM)
CCn1cc(C(=O)O)c(=O)c2cc(F)c(N3CC(C)NC(C)C3)cc21 (stereo not given)	1.6 mg/L (≈ 4.61 µM)	0.4 mg/L (≈ 1.15 µM)	0.2 mg/L (≈ 0.576 µM)	0.8 mg/L (≈ 2.3 µM)	–	1.21	1.6 mg/L (≈ 4.61 µM)	1.6 mg/L (≈ 4.61 µM)	6.3 mg/L (≈ 18.1 µM)	0.6	0.4 mg/L (≈ 1.15 µM)	0.2 mg/L (≈ 0.576 µM)	1.6 mg/L (≈ 4.61 µM)
CCNCC1CCN(c2cc3c(cc2F)c(=O)c(C(=O)O)cn3-c2ccc(F)cc2F)C1 (stereo not given)	0.1 mg/L (≈ 0.224 µM)	0.8 mg/L (≈ 1.8 µM)	0.4 mg/L (≈ 0.898 µM)	1.6 mg/L (≈ 3.59 µM)	–	0.087	0.1 mg/L (≈ 0.224 µM)	0.1 mg/L (≈ 0.224 µM)	3.1 mg/L (≈ 6.96 µM)	0.79	0.025 mg/L (≈ 0.0561 µM)	0.2 mg/L (≈ 0.449 µM)	0.2 mg/L (≈ 0.449 µM)
CCc1c(F)c(N2CCNCC2)cc2c1c(=O)c(C(=O)O)cn2C1CC1	25 mg/L (≈ 69.6 µM)	1.6 mg/L (≈ 4.45 µM)	0.8 mg/L (≈ 2.23 µM)	6.3 mg/L (≈ 17.5 µM)	–	16.2	12.5 mg/L (≈ 34.8 µM)	25 mg/L (≈ 69.6 µM)	12.5 mg/L (≈ 34.8 µM)	1.91	6.3 mg/L (≈ 17.5 µM)	0.4 mg/L (≈ 1.11 µM)	> 25 mg/L
Cc1c(F)c(N2CCNCC2)cc2c1c(=O)c(C(=O)O)cn2-c1ccc(F)cc1F	0.1 mg/L (≈ 0.24 µM)	0.1 mg/L (≈ 0.24 µM)	0.05 mg/L (≈ 0.12 µM)	0.2 mg/L (≈ 0.479 µM)	3 µg/mL	0.076	0.05 mg/L (≈ 0.12 µM)	0.1 mg/L (≈ 0.24 µM)	0.8 mg/L (≈ 1.92 µM)	0.13	0.025 mg/L (≈ 0.0599 µM)	0.05 mg/L (≈ 0.12 µM)	0.2 mg/L (≈ 0.479 µM)
CC1(CN)CCN(c2c(F)cc3c(=O)c(C(=O)O)cn(C4CC4)c3c2F)C1 (stereo not given)	0.025 mg/L (≈ 0.0662 µM)	0.1 mg/L (≈ 0.265 µM)	0.025 mg/L (≈ 0.0662 µM)	0.2 mg/L (≈ 0.53 µM)	2.6 µg/mL	0.095	0.006 mg/L (≈ 0.0159 µM)	–	–	0.1	0.003 mg/L (≈ 0.00795 µM)	0.05 mg/L (≈ 0.132 µM)	0.013 mg/L (≈ 0.0344 µM)
